Laboratory results: ChEMBL document CHEMBL2346620, “Design, synthesis and antithrombotic evaluation of novel dabigatran prodrugs containing methyl ferulate” (Bioorg Med Chem Lett, 2013)
Active and inactive are the calls of the source. The calls are words filed in the database; no cut-off is given here.

Legend:
Rattus norvegicus = assay: Antithrombotic activity in intragastrically dosed rat venous thrombosis model; type: functional; details: po
Method in brief: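 Reyers rat venous thrombosis model with intragastric dosing over 0.1–20 mg/kg, and a vehicle-treated control group. Read-out is dry clot weight. Eight animals per group, mean ± SD. ED50 is taken from the dose–response curve of clot weight against log dose (μmol/kg).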

Platelet [1] = assay: Inhibition of ADP-induced rabbit platelet aggregation compound pre-incubated in rabbit liver microsomal suspension; type: functional, microsomes, Microsome; details: Oryctolagus cuniculus
Method in brief: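 Before the in vitro assay, prodrugs were incubated in rabbit liver microsomal suspension. Rabbit platelet aggregation was then induced with ADP. IC50 is the drug concentration giving half-maximal inhibition of aggregation. Mean ± SD from six independent experiments.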

Platelet [2] = assay: Inhibition of thrombin-induced rabbit platelet aggregation compound pre-incubated in rabbit liver microsomal suspension; type: functional, microsomes, Microsome; details: Oryctolagus cuniculus
Method in brief: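 Each compound was first incubated in rabbit liver microsomal suspension, then tested in rabbit platelet aggregation induced by thrombin. IC50 is the concentration giving half-maximal inhibition of aggregation. Mean ± SD of six independent experiments.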

Prothrombin = Prothrombin (Homo sapiens, UniProt P00734); assay: Binding affinity to human thrombin

SMILES | IC50 (Platelet [2]) [µM] | other results
CCCCCCOC(=O)/N=C(/N)c1ccc(NCc2nc3cc(C(=O)N(CCC(=O)Oc4ccc(/C=C/C(=O)OC)cc4OC)c4ccccn4)ccc3n2C)cc1 | 0.29 | ED50 (Rattus norvegicus): 3.7 µmol/kg; IC50 (Platelet [1]): 5800 µM
COc1cc(/C=C/C(=O)O)ccc1O [FERULATE] | – | IC50 (Platelet [1]): 2700 µM
COC(=O)/C=C/c1ccc(OC(=O)CCN(C(=O)c2ccc3c(c2)nc(CNc2ccc(/C(N)=N\C(=O)OC(C)C)cc2)n3C)c2ccccn2)c(OC)c1 | 0.784 | –
CCOC(=O)/N=C(/N)c1ccc(NCc2nc3cc(C(=O)N(CCC(=O)Oc4ccc(/C=C/C(=O)OC)cc4OC)c4ccccn4)ccc3n2C)cc1 | 0.453 | –
COC(=O)/C=C/c1ccc(OC(=O)CCN(C(=O)c2ccc3c(c2)nc(CNc2ccc(/C(N)=N\C(=O)OC(C)(C)C)cc2)n3C)c2ccccn2)c(OC)c1 | 0.607 | –
CCCCCCOC(=O)NC(=N)c1ccc(NCc2nc3cc(C(=O)N(CCC(=O)OCC)c4ccccn4)ccc3n2C)cc1 [DABIGATRAN ETEXILATE] | 0.337 | ED50 (Rattus norvegicus): 7.8 µmol/kg; Ki (Prothrombin): 0.0045 µM; inhibition (Platelet [1]; Microsome): inactive
CCCCCOC(=O)/N=C(/N)c1ccc(NCc2nc3cc(C(=O)N(CCC(=O)Oc4ccc(/C=C/C(=O)OC)cc4OC)c4ccccn4)ccc3n2C)cc1 | 0.206 | –
COC(=O)/C=C/c1ccc(OC(=O)CCN(C(=O)c2ccc3c(c2)nc(CNc2ccc(/C(N)=N\C(=O)OCc4ccccc4)cc2)n3C)c2ccccn2)c(OC)c1 | 0.687 | –
COC(=O)/C=C/c1ccc(OC(=O)CCN(C(=O)c2ccc3c(c2)nc(CNc2ccc(/C(N)=N\C(=O)OC)cc2)n3C)c2ccccn2)c(OC)c1 | 0.841 | –
